Values after ≈ are worked out from the molar mass of the structure shown.
What was measured:
Type in all cases: functional
Staphylococcus aureus [1] = assay: Antibacterial activity against methicillin resistant Staphylococcus aureus ATCC 700698 by microdilution method
Outline: (§1)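 Broth microdilution MIC in cation-adjusted Mueller Hinton II broth. Compounds were made up at 2 mg/mL (starting solution) in DMF plus broth, with DMF ≤0.5% of media, then serially diluted in broth. Inoculum was a 0.5 McFarland suspension, 0.2 mL diluted into 40 mL broth and added to wells. Drug-free controls were included. MIC was the well with no turbidity versus controls; each strain was tested at least in triplicate.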

Staphylococcus aureus [2] = assay: Antibacterial activity against methicillin resistant Staphylococcus aureus ATCC BAA-1680 by microdilution method; outline: as §1
Staphylococcus aureus [3] = assay: Antibacterial activity against methicillin resistant Staphylococcus aureus ATCC 700787 by microdilution method; outline: as §1
Staphylococcus aureus [4] = assay: Antibacterial activity against methicillin resistant Staphylococcus aureus ATCC 34404 by microdilution method; outline: as §1
Staphylococcus aureus [5] = assay: Antibacterial activity against methicillin resistant Staphylococcus aureus ATCC BAA-39 by microdilution method; outline: as §1

SMILES: CC1(C)S[C@@H]2[C@H](NC(=O)Cc3ccccc3)C(=O)N2[C@H]1C(=O)O [PENICILLIN G]
- MIC (Staphylococcus aureus [1]): 15.6 µg/mL (≈ 46.7 µM)
- MIC (Staphylococcus aureus [2]): 62.5 µg/mL (≈ 187 µM)
- MIC (Staphylococcus aureus [3]): 31.2 µg/mL (≈ 93.5 µM)
- MIC (Staphylococcus aureus [4]): 31.2 µg/mL (≈ 93.5 µM)
- MIC (Staphylococcus aureus [5]): 31.2 µg/mL (≈ 93.5 µM)

SMILES: O=C(O)CN1C(=O)/C(=C/c2ccc(Cl)c(Cl)c2)SC1=S
- MIC (Staphylococcus aureus [1]): 125 µg/mL (≈ 359 µM)
- MIC (Staphylococcus aureus [2]): 125 µg/mL (≈ 359 µM)
- MIC (Staphylococcus aureus [3]): 125 µg/mL (≈ 359 µM)
- MIC (Staphylococcus aureus [4]): 125 µg/mL (≈ 359 µM)
- MIC (Staphylococcus aureus [5]): 125 µg/mL (≈ 359 µM)

SMILES: CC(C)C(C(=O)O)N1C(=O)/C(=C/c2cccc3ccccc23)SC1=S (stereo not given)
- MIC (Staphylococcus aureus [1]): 62.5 µg/mL (≈ 168 µM)
- MIC (Staphylococcus aureus [2]): 62.5 µg/mL (≈ 168 µM)
- MIC (Staphylococcus aureus [3]): 62.5 µg/mL (≈ 168 µM)
- MIC (Staphylococcus aureus [4]): 62.5 µg/mL (≈ 168 µM)
- MIC (Staphylococcus aureus [5]): 62.5 µg/mL (≈ 168 µM)

SMILES: O=C(O)CN1C(=O)/C(=C/C2CCCCC2)SC1=S
- MIC (Staphylococcus aureus [1]): 31.2 µg/mL (≈ 109 µM)
- MIC (Staphylococcus aureus [2]): 31.2 µg/mL (≈ 109 µM)
- MIC (Staphylococcus aureus [3]): 31.2 µg/mL (≈ 109 µM)
- MIC (Staphylococcus aureus [4]): 31.2 µg/mL (≈ 109 µM)
- MIC (Staphylococcus aureus [5]): 31.2 µg/mL (≈ 109 µM)

SMILES: O=C(O)CN1C(=O)/C(=C/c2ccccc2[N+](=O)[O-])SC1=S
- MIC (Staphylococcus aureus [1]): 62.5 µg/mL (≈ 193 µM)
- MIC (Staphylococcus aureus [2]): 62.5 µg/mL (≈ 193 µM)
- MIC (Staphylococcus aureus [3]): 62.5 µg/mL (≈ 193 µM)
- MIC (Staphylococcus aureus [4]): 62.5 µg/mL (≈ 193 µM)
- MIC (Staphylococcus aureus [5]): 62.5 µg/mL (≈ 193 µM)

SMILES: O=C(O)CN1C(=O)/C(=C/c2cccc(Oc3ccccc3)c2)SC1=S
- MIC (Staphylococcus aureus [1]): 31.2 µg/mL (≈ 84.1 µM)
- MIC (Staphylococcus aureus [2]): 31.2 µg/mL (≈ 84.1 µM)
- MIC (Staphylococcus aureus [3]): 31.2 µg/mL (≈ 84.1 µM)
- MIC (Staphylococcus aureus [4]): 31.2 µg/mL (≈ 84.1 µM)
- MIC (Staphylococcus aureus [5]): 31.2 µg/mL (≈ 84.1 µM)

SMILES: CC(C)C(C(=O)O)N1C(=O)/C(=C/c2ccc(F)cc2)SC1=S (stereo not given)
- MIC (Staphylococcus aureus [1]): 62.5 µg/mL (≈ 184 µM)
- MIC (Staphylococcus aureus [3]): 62.5 µg/mL (≈ 184 µM)
- MIC (Staphylococcus aureus [5]): 62.5 µg/mL (≈ 184 µM)

SMILES: O=C(O)C(Cc1ccccc1)N1C(=O)/C(=C/c2cccc(Oc3ccccc3)c2)SC1=S (stereo not given)
- MIC (Staphylococcus aureus [1]): 3.9 µg/mL (≈ 8.45 µM)
- MIC (Staphylococcus aureus [2]): 1.95 µg/mL (≈ 4.22 µM)
- MIC (Staphylococcus aureus [3]): 3.9 µg/mL (≈ 8.45 µM)
- MIC (Staphylococcus aureus [4]): 1.95 µg/mL (≈ 4.22 µM)
- MIC (Staphylococcus aureus [5]): 3.9 µg/mL (≈ 8.45 µM)

SMILES: O=C(O)C(Cc1ccccc1)N1C(=O)/C(=C/c2ccccc2[N+](=O)[O-])SC1=S (stereo not given)
- MIC (Staphylococcus aureus [1]): 62.5 µg/mL (≈ 151 µM)
- MIC (Staphylococcus aureus [2]): 62.5 µg/mL (≈ 151 µM)
- MIC (Staphylococcus aureus [3]): 125 µg/mL (≈ 302 µM)
- MIC (Staphylococcus aureus [4]): 125 µg/mL (≈ 302 µM)
- MIC (Staphylococcus aureus [5]): 62.5 µg/mL (≈ 151 µM)

SMILES: CCCC(C(=O)O)N1C(=O)/C(=C/c2ccc(Cl)cc2Cl)SC1=S (stereo not given)
- MIC (Staphylococcus aureus [1]): 15.6 µg/mL (≈ 40 µM)
- MIC (Staphylococcus aureus [2]): 15.6 µg/mL (≈ 40 µM)
- MIC (Staphylococcus aureus [3]): 15.6 µg/mL (≈ 40 µM)
- MIC (Staphylococcus aureus [4]): 15.6 µg/mL (≈ 40 µM)
- MIC (Staphylococcus aureus [5]): 15.6 µg/mL (≈ 40 µM)

SMILES: COc1ccc(/C=C2\SC(=S)N(CC(=O)O)C2=O)cc1
- MIC (Staphylococcus aureus [1]): 250 µg/mL (≈ 808 µM)
- MIC (Staphylococcus aureus [2]): 250 µg/mL (≈ 808 µM)
- MIC (Staphylococcus aureus [3]): 250 µg/mL (≈ 808 µM)
- MIC (Staphylococcus aureus [4]): 200 µg/mL (≈ 646 µM)
- MIC (Staphylococcus aureus [5]): 250 µg/mL (≈ 808 µM)

SMILES: O=C(O)CN1C(=O)/C(=C/c2ccnc3ccccc23)SC1=S
- MIC (Staphylococcus aureus [1]): 500 µg/mL (≈ 1510 µM)
- MIC (Staphylococcus aureus [2]): 250 µg/mL (≈ 757 µM)
- MIC (Staphylococcus aureus [3]): 250 µg/mL (≈ 757 µM)
- MIC (Staphylococcus aureus [4]): 200 µg/mL (≈ 605 µM)
- MIC (Staphylococcus aureus [5]): 500 µg/mL (≈ 1510 µM)

SMILES: CN[C@H](CC(C)C)C(=O)N[C@H]1C(=O)N[C@@H](CC(N)=O)C(=O)N[C@H]2C(=O)N[C@H]3C(=O)N[C@H](C(=O)N[C@H](C(=O)O)c4cc(O)cc(O)c4-c4cc3ccc4O)[C@H](O)c3ccc(c(Cl)c3)Oc3cc2cc(c3O[C@@H]2O[C@H](CO)[C@@H](O)[C@H](O)[C@H]2O[C@H]2C[C@](C)(N)[C@H](O)[C@H](C)O2)Oc2ccc(cc2Cl)[C@H]1O [VANCOMYCIN]
- MIC (Staphylococcus aureus [1]): ≤ 0.97 µg/mL
- MIC (Staphylococcus aureus [2]): ≤ 0.97 µg/mL
- MIC (Staphylococcus aureus [3]): 1.95 µg/mL (≈ 1.35 µM)
- MIC (Staphylococcus aureus [4]): ≤ 0.97 µg/mL
- MIC (Staphylococcus aureus [5]): ≤ 0.97 µg/mL

SMILES: CCSCC(C(=O)O)N1C(=O)/C(=C/c2ccc(Cl)cc2Cl)SC1=S (stereo not given)
- MIC (Staphylococcus aureus [1]): 31.2 µg/mL (≈ 74 µM)
- MIC (Staphylococcus aureus [2]): 31.2 µg/mL (≈ 74 µM)
- MIC (Staphylococcus aureus [3]): 31.2 µg/mL (≈ 74 µM)
- MIC (Staphylococcus aureus [4]): 31.2 µg/mL (≈ 74 µM)
- MIC (Staphylococcus aureus [5]): 31.2 µg/mL (≈ 74 µM)

SMILES: CC(C)CC(C(=O)O)N1C(=O)/C(=C/c2ccc(Cl)cc2Cl)SC1=S (stereo not given)
- MIC (Staphylococcus aureus [1]): 15.6 µg/mL (≈ 38.6 µM)
- MIC (Staphylococcus aureus [2]): 15.6 µg/mL (≈ 38.6 µM)
- MIC (Staphylococcus aureus [3]): 15.6 µg/mL (≈ 38.6 µM)
- MIC (Staphylococcus aureus [4]): 15.6 µg/mL (≈ 38.6 µM)
- MIC (Staphylococcus aureus [5]): 15.6 µg/mL (≈ 38.6 µM)

SMILES: O=C(O)CN1C(=O)/C(=C/C=C/c2ccccc2)SC1=S
- MIC (Staphylococcus aureus [1]): 250 µg/mL (≈ 819 µM)
- MIC (Staphylococcus aureus [2]): 250 µg/mL (≈ 819 µM)
- MIC (Staphylococcus aureus [3]): 250 µg/mL (≈ 819 µM)
- MIC (Staphylococcus aureus [4]): 250 µg/mL (≈ 819 µM)
- MIC (Staphylococcus aureus [5]): 250 µg/mL (≈ 819 µM)

SMILES: O=C(O)c1cn(C2CC2)c2cc(N3CCNCC3)c(F)cc2c1=O [CIPROFLOXACIN]
- MIC (Staphylococcus aureus [3]): 62.5 µg/mL (≈ 189 µM)

SMILES: CC(C)C(C(=O)O)N1C(=O)/C(=C/c2ccc(Cl)cc2Cl)SC1=S (stereo not given)
- MIC (Staphylococcus aureus [1]): 15.6 µg/mL (≈ 40 µM)
- MIC (Staphylococcus aureus [2]): 15.6 µg/mL (≈ 40 µM)
- MIC (Staphylococcus aureus [3]): 15.6 µg/mL (≈ 40 µM)
- MIC (Staphylococcus aureus [4]): 15.6 µg/mL (≈ 40 µM)
- MIC (Staphylococcus aureus [5]): 15.6 µg/mL (≈ 40 µM)

SMILES: CC(C(=O)O)N1C(=O)/C(=C/c2ccc(Cl)cc2Cl)SC1=S (stereo not given)
- MIC (Staphylococcus aureus [1]): 125 µg/mL (≈ 345 µM)
- MIC (Staphylococcus aureus [3]): 125 µg/mL (≈ 345 µM)
- MIC (Staphylococcus aureus [5]): 125 µg/mL (≈ 345 µM)

SMILES: O=C(O)C(Cc1ccccc1)N1C(=O)/C(=C/c2ccc(Cl)cc2Cl)SC1=S (stereo not given)
- MIC (Staphylococcus aureus [1]): 15.6 µg/mL (≈ 35.6 µM)
- MIC (Staphylococcus aureus [2]): 15.6 µg/mL (≈ 35.6 µM)
- MIC (Staphylococcus aureus [3]): 15.6 µg/mL (≈ 35.6 µM)
- MIC (Staphylococcus aureus [4]): 15.6 µg/mL (≈ 35.6 µM)
- MIC (Staphylococcus aureus [5]): 15.6 µg/mL (≈ 35.6 µM)

SMILES: CC(C)C(C(=O)O)N1C(=O)/C(=C/c2ccccc2Cl)SC1=S (stereo not given)
- MIC (Staphylococcus aureus [1]): 62.5 µg/mL (≈ 176 µM)
- MIC (Staphylococcus aureus [3]): 62.5 µg/mL (≈ 176 µM)
- MIC (Staphylococcus aureus [5]): 62.5 µg/mL (≈ 176 µM)

SMILES: O=C(O)CN1C(=O)/C(=C/c2ccc([N+](=O)[O-])cc2)SC1=S
- MIC (Staphylococcus aureus [1]): 250 µg/mL (≈ 771 µM)
- MIC (Staphylococcus aureus [2]): 250 µg/mL (≈ 771 µM)
- MIC (Staphylococcus aureus [3]): 250 µg/mL (≈ 771 µM)
- MIC (Staphylococcus aureus [4]): 250 µg/mL (≈ 771 µM)
- MIC (Staphylococcus aureus [5]): 250 µg/mL (≈ 771 µM)

Source: ChEMBL document CHEMBL1629498, “The synthesis of phenylalanine-derived C5-substituted rhodanines and their activity against selected methicillin-resistant Staphylococcus aureus (MRSA) strains” (2010)
